Two compounds from ChEMBL document CHEMBL4145675, “2-Phenylquinoline S. aureus NorA Efflux Pump Inhibitors: Evaluation of the Importance of Methoxy Group Introduction” (J Med Chem, 2018) can be followed below.

For data set [1], the target named is T1, Quinolone resistance protein NorA (Staphylococcus aureus) (UniProt P0A0J7).
T1 sequence (whole entry): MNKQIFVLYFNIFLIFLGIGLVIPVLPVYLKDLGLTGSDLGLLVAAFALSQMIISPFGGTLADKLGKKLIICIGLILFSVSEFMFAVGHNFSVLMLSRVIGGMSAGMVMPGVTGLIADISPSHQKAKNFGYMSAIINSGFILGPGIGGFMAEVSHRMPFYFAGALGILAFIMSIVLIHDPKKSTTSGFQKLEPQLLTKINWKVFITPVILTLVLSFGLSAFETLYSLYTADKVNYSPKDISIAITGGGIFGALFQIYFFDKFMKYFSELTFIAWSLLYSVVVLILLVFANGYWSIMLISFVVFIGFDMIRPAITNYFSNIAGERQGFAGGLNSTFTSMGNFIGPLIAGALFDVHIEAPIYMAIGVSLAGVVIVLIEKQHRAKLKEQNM
Briefly: Inhibition of NorA in Staphylococcus aureus SA-1199B expressing GrlA A116E mutant assessed as reduction in EtBr efflux at 50 uM incubated for 5 mins by fluorescence based assay. Put shortly: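 Cells were grown overnight in cation-supplemented Mueller-Hinton broth at 35 °C and subcultured to OD600 0.7–0.8. They were loaded at OD600 0.8 with 25 µM EtBr plus 100 µM CCCP (final) for 20 min at room temperature. Cells were then resuspended in fresh broth with or without compound, 50 µM for the single-point screen or a concentration series for IC50. Fluorescence (ex 485/em 645 nm) was read for 5 min. Inhibition was calculated from the fluorescence decrease versus untreated cells. Biological triplicate, each run twice.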

For data set [2], the system named is Staphylococcus aureus. Briefly: Antimicrobial activity against NorA deficient Staphylococcus aureus SA-K1902 by microdilution method. It is filed as organism-based. The note with it: in vivo. The method, boiled down: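 CLSI broth microdilution MIC of the compound alone. Strains: SA-K1902 (norA deleted), SA-K2378 (SA-K1902 carrying norA plus its promoter on multicopy plasmid pCU1), SA-1199B (norA overexpressing, GrlA A116E).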

The subject of data set [3] is Staphylococcus aureus. Nature of the data set: Induction of membrane depolarization in Staphylococcus aureus SA-1199B expressing wild type norA at 1 to 10 ug/ml incubated for 30 mikns by DiOC2(3) fluorescent probe based cytofluorimetry. It is filed as organism-based. To be noted: in vivo. The method, boiled down: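 SA-1199B was grown in MHB at 37 °C to OD600 0.6, washed, and diluted to 1×10^6 CFU/mL in filtered PBS. DiOC2(3) was added at 30 µM final, and compound at 1, 5 or 10 µg/mL for 30 min. CCCP 5 µM final served as positive control. Flow cytometry with 488 nm excitation gave a red/green ratio normalized to the DiOC2(3) blank, expressed as % depolarized versus drug-free control.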

In data set [4] the test system is Staphylococcus aureus. Nature of the data set: Synergistic potentiation of EtBr-induced antimicrobial activity against mepA deficient Staphylococcus aureus SA-K2885 at 0.78 to 100 ug/ml by microdilution method based Checkerboard assay. Type of data set: organism-based. The note with it: in vivo. The method, boiled down: (§1)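 Checkerboard combination of EtBr with compound, using broth microdilution MICs. SA-K2886 (norA-deleted, pALC2073-mepA) and SA-K2885 (norA-deleted, empty pALC2073) were run with 0.05 µg/mL tetracycline in all experiments to induce the xyl/tetO promoter.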

A short description of data set [5]: Metabolic stability in mouse liver microsomes assessed as parent compound remaining at 50 uM in presence of NADPH regenerating system incubated for 120 mins by UPLC/MS analysis. The note with it: read-out: Stability. Type of data set: ADME, microsome. The method, boiled down:
(§2)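 1 mg/mL mouse liver microsomes in 0.1 M Tris-HCl pH 7.4 with test compound at 50 µM, DMSO up to ~3%. Preincubated 5 min at 37 °C, then started with NADPH regeneration system. Stopped at 120 min with cold methanol and centrifuged. Supernatant analysed by UPLC/MS (ESI, tandem quadrupole).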

A short description of data set [6]: Drug metabolism in mouse liver microsomes assessed as compound oxidation at 50 uM in presence of NADPH regenerating system incubated for 120 mins by UPLC/MS analysis. It is filed as ADME, microsome. The note with it: 2 h. Put shortly:
as §2

In a further data set the target is CYP3A4 (Homo sapiens, UniProt P08684). Nature of the data set: (§3) Inhibition of human recombinant CYP3A4 at 10 uM using beetle D-luciferin as substrate by CYP450-Glo assay. The note with it: recombinant CYP3A4, probe beetle D-luciferin. It is filed as ADME. The method, boiled down: (§4)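 Luminescent P450-Glo assay in which recombinant human CYP3A4 or CYP2D6 converts a beetle D-luciferin derivative to D-luciferin. Compound was tested at 1 and 10 µM.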

Data set [7] deals with T2, Cytochrome P450 3A4 (Homo sapiens, UniProt P08684). Nature of the data set: Inhibition of human recombinant CYP3A4 at 1 uM using beetle D-luciferin as substrate by CYP450-Glo assay. To be noted: recombinant enzyme. It is filed as ADME. The method, boiled down: as §4
A further data set concerns the target Cytochrome P450 2D6 (Homo sapiens, UniProt P10635). Nature of the data set: Inhibition of human recombinant CYP2D6 at 1 uM using beetle D-luciferin as substrate by CYP450-Glo assay. Type of data set: ADME. The note with it: recombinant enzyme. Put shortly: as §4
Data set [8] in a line: Selectivity index, ratio of CC50 for human THP1 cells to inhibition of NorA in Staphylococcus aureus SA-1199B expressing GrlA A116E mutant assessed as minimal potentiating drug concentration causing 8 fold reduction in ciprofloxacin MIC by microdilution method based Checkerboard assay. It is filed as toxicity. The note with it: read-out: Selectivity Index. The method, boiled down:
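CC50 cells (HepG2 for […], THP-1 for […]) were grown to confluence in RPMI 1640 with 10% FCS, penicillin and streptomycin. They were exposed 24 h at 37 °C to 0–250 µg/mL. Viability was read by ATP bioluminescence, triplicate. CC50 is the concentration reducing cell number 50% versus untreated.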

Data set [9] deals with T3, Multidrug export protein MepA (Staphylococcus aureus (strain NCTC 8325)) (UniProt Q2G140).
T3 sequence (whole entry): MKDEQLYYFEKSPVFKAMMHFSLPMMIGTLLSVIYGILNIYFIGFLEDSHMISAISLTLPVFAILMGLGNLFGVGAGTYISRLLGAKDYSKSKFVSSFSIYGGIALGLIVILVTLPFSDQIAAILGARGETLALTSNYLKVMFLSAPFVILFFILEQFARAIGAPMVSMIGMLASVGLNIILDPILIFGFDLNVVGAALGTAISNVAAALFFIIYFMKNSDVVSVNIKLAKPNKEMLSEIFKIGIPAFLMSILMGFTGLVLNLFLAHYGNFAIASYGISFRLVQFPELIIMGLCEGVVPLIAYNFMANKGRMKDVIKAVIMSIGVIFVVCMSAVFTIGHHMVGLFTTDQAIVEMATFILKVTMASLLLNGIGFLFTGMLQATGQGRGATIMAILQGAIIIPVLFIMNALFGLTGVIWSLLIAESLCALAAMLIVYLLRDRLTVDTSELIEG
Nature of the data set: Inhibition of MepA in Staphylococcus aureus SA-K2886 assessed as synergistic potentiation of EtBr-induced antimicrobial activity by measuring […] at 1.56 ug/ml by microdilution method based Checkerboard assay (reference value: 25 ug/ml). The method, boiled down:
as §1

Data set [10] can be described thus: Drug metabolism in mouse liver microsomes assessed as compound demethylation at 50 uM in presence of NADPH regenerating system incubated for 120 mins by UPLC/MS analysis. It is filed as ADME, microsome. To be noted: 2 h, in the assay text read “hydroxylation and ring opening” for “demethylation”. The method, boiled down: as §2
Data set [11] deals with T2, Cytochrome P450 3A4. The description is as §3. To be noted: recombinant enzyme, 10 µM. It is filed as ADME. The method, boiled down: as §4

≈ marks a conversion by molar mass, not a printed value. A value given as a limit tells only on which side of the number the result lay.

T2 sequence (P08684 whole entry): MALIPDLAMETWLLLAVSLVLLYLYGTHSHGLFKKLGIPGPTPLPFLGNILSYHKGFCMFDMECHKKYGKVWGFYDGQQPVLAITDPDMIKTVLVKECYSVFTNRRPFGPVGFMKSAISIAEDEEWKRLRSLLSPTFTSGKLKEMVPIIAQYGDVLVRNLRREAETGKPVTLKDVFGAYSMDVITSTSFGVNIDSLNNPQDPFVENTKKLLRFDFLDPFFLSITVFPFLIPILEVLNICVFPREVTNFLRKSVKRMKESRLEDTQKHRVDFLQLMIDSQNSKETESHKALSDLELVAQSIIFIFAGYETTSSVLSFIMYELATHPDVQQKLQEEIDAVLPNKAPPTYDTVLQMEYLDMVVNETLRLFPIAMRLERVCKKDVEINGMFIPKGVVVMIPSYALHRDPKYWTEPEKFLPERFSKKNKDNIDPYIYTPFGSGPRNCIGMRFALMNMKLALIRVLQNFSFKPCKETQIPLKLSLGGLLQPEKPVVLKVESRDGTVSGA
Sequence of Cytochrome P450 2D6 (P10635 whole entry): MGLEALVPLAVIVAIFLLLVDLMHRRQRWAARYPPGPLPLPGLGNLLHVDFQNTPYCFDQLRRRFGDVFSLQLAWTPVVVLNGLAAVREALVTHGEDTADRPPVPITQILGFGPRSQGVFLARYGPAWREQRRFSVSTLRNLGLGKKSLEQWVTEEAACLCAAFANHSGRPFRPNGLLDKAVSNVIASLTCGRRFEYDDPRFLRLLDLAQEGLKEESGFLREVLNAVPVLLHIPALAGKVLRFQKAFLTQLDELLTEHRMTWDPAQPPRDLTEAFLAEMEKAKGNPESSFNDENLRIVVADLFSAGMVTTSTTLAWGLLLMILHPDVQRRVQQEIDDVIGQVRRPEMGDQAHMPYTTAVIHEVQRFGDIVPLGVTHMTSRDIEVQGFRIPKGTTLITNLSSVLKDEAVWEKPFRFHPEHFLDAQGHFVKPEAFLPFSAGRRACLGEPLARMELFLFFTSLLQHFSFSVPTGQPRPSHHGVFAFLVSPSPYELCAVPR
Sequence of CYP3A4 (P08684 whole entry): as the sequence (P08684 whole entry) above

In the case of `CCCOc1ccc(-c2cc(OCCN3CCc4cc(OC)c(OC)cc4C3)c3cc(OC)c(OC)cc3n2)cc1`, in data set [1], the inhibition worked out at 94.1%. In the data set with Staphylococcus aureus [2], this compound came in with an MIC of 100 µg/mL (≈ 179 µM). For the same compound, the Activity result in the data set with Staphylococcus aureus [3] is on record as “Dose-dependent effect”; in the data set with Staphylococcus aureus [4] it was “Non-Toxic”. For the same compound, in data set [5], the remaining at 2 h, 50 µM came out at 62%. For the same compound, the Drug metabolism entry in data set [6] was “Metabolite_Detected”. For the same compound, the inhibition at 10 µM on CYP3A4 is at most 60%. Further, the “inhibition (INH)” value at Cytochrome P450 3A4 [7] and on Cytochrome P450 2D6 was “Not Active” in each case.
For `CCCOc1ccc(-c2cc(OCCN3CCCCC3)c3cc(OC)ccc3n2)cc1`, in data set [1], the inhibition is 97.6%. The selectivity ratio in data set [8] is above 128. For the same compound, the figures for the MIC (against Staphylococcus aureus [2]; in data set [9]) were 25 µg/mL (≈ 59.4 µM) and below 1.56 µg/mL, respectively. The Activity entry with Staphylococcus aureus [3] was “Dose-dependent effect”; in the data set on Staphylococcus aureus [4], “Non-Toxic”. In data set [5], the remaining at 2 h, 50 µM is above 90%. In data set [10], the Drug metabolism entry is given as “Metabolite_Detected”. For the same compound, the “inhibition (INH)” value at Cytochrome P450 3A4 [11], at Cytochrome P450 3A4 [7] and on Cytochrome P450 2D6 was “Not Active” throughout.
